Assay [1] deals with Escherichia coli. Briefly: Antibacterial activity against Escherichia coli strain ATCC 25922. Format: functional.
The subject of assay [2] is Escherichia coli. Briefly: Inhibitory activity against accumulation of [14C]-labeled Linezolid within wild-type Escherichia coli K12 cells. The assay is classed as functional, cell-based. The following applies: K-12, K12. In a few lines:
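E. coli K12 grown at 37 °C in LB + 0.2% glucose, rinsed twice, resuspended to OD530 8.0 in 50 mM KPO4 pH 7.0, 1 mM MgSO4, 0.2% glucose. Preincubated 10 min at 37 °C, inhibitor added for 30 min, then 14C-linezolid (30 µM final) 15 min. Cells spun through an oil cushion and scintillation counted. IC50 is half-maximal accumulation relative to 100 µM CCCP control.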

In the next assay the test system is Staphylococcus aureus. Briefly: Antibacterial activity against Staphylococcus aureus strain ATCC 29213. The assay is classed as functional.

This is an account of results in ChEMBL document CHEMBL1134147, “3-Arylpiperidines as potentiators of existing antibacterial agents” (Bioorg Med Chem Lett, 2001).

In brackets after ≈: the same amount, converted by molar mass. Residues, ends and D or L forms follow the SMILES beside them. *: point of attachment. βNA = c1ccc2cc(N*)ccc2c1

On to `Cl.O=C1CCNCC1Cc1cc(Br)ccc1Cl` (configuration not stated), for which the results for the MIC against Escherichia coli [1] and in the assay on Staphylococcus aureus were > 256 µg/mL and > 128 µg/mL, respectively. Moreover, in the assay with Escherichia coli [2], the IC50 was > 900 µM.
The like results for `Clc1ccc(Cl)c(CCC2CCCNC2)c1` (configuration not stated) were, in that order, 128 µg/mL (≈ 496 µM), 64 µg/mL (≈ 248 µM) and 195 µM.
In the same order, the values of `Cc1ccc(C)c(CCC2CCCNC2)c1` (configuration not stated) are > 128 µg/mL, > 128 µg/mL and > 900 µM.
For the compound `CCOc1ccc(CCC2CCCNC2)cc1` (configuration not stated), the minimal inhibitory concentration (MIC) against Escherichia coli [1] and in the assay with Staphylococcus aureus was > 128 µg/mL throughout. Moreover, the IC50 with Escherichia coli [2] is > 900 µM.
With `N#Cc1ccc(CCC2CCCNC2)cc1` (configuration not stated), the MIC in the assay with Escherichia coli [1] and in the assay on Staphylococcus aureus was > 128 µg/mL in each case. Further, the IC50 with Escherichia coli [2] is > 900 µM.
For the compound `FC(F)(F)c1cc(CCC2CCCNC2)cc(C(F)(F)F)c1` (configuration not stated), the MIC with Escherichia coli [1] and in the assay on Staphylococcus aureus was 64 µg/mL (≈ 197 µM) throughout. The compound further yielded an IC50 in the assay with Escherichia coli [2] of 300 µM.
Regarding `Clc1ccc(CCC2CCCNC2)cc1Cl` (configuration not stated), the MIC in the assay with Escherichia coli [1] and against Staphylococcus aureus was 128 µg/mL (≈ 496 µM) each time. Besides, 200 µM corresponded to half-maximal inhibition in the assay on Escherichia coli [2] (IC50).
As for `N=C(N)NCCC[C@H](NC(=O)[C@@H](N)Cc1ccccc1)C(=O)Nc1ccc2ccccc2c1` [PABETAN] (H-Phe-Arg-βNA), in the assay on Escherichia coli [1], 256 µg/mL (≈ 573 µM) was the least that counted as inhibitory (MIC). The IC50 with Escherichia coli [2] came to 730 µM.
As to `c1ccc(CCC2CCCNC2)cc1` (configuration not stated), the MIC in the assay on Escherichia coli [1] and against Staphylococcus aureus was > 128 µg/mL each time. Also, the concentration for half-maximal inhibition (IC50) in the assay with Escherichia coli [2] is > 900 µM.
Take `Cl.O[C@H]1CCNC[C@@H]1Cc1cc(Br)ccc1Cl`: the figures for the minimal inhibitory concentration (MIC) against Escherichia coli [1] and against Staphylococcus aureus were > 256 µg/mL and > 128 µg/mL, respectively. Besides, the 50% inhibitory concentration (IC50) in the assay on Escherichia coli [2] is > 900 µM.
In the same order, the values of `Cl.Clc1ccc(Br)cc1/C=C/C1CCCNC1` (configuration not stated) are 64 µg/mL, 32 µg/mL and 140 µM.
Turning to `Clc1cccc(Cl)c1CCC1CCCNC1` (configuration not stated), the MIC against Escherichia coli [1] and against Staphylococcus aureus was > 128 µg/mL in each case. The compound further registered an IC50 in the assay on Escherichia coli [2] of 290 µM.
With `Cl.Clc1ccc(Br)cc1CC1=CCCNC1`, the values for the MIC against Escherichia coli [1] and in the assay with Staphylococcus aureus were 256 µg/mL and 128 µg/mL, respectively. Also, the IC50 with Escherichia coli [2] worked out at 600 µM.
The like results for `Cl.OC1CCNC[C@@H]1Cc1cc(Br)ccc1Cl` (some centres not stated) were, in that order, > 256 µg/mL, > 128 µg/mL and > 900 µM.
The like results for `Cl.F[C@@H]1CCNC[C@H]1CCc1cc(Br)ccc1Cl` were, in that order, 64 µg/mL, 64 µg/mL and 90 µM.
In the same order, the values of `COc1ccccc1-c1ccc(CCC2CCCNC2)c(Cl)c1` (configuration not stated) are 64 µg/mL (≈ 194 µM), 32 µg/mL (≈ 97 µM) and > 900 µM.
On to `Cl.FC1=C(Cc2cc(Br)ccc2Cl)CNCC1`, for which the results for the minimal inhibitory concentration (MIC) against Escherichia coli [1] and in the assay with Staphylococcus aureus were 128 µg/mL and > 128 µg/mL, respectively. Also, the IC50 in the assay with Escherichia coli [2] came out at 480 µM.
Turning to `Cl.Clc1ccc(Br)cc1CCC1CCCNC1` (configuration not stated), the minimal inhibitory concentration (MIC) with Escherichia coli [1] came to 128 µg/mL; with Staphylococcus aureus, 64 µg/mL. This compound also yielded an IC50 in the assay with Escherichia coli [2] of 185 µM.
Consider `F[C@H]1CCNC[C@@H]1CCCc1cc(Br)ccc1Cl`, for which, in the assay on Escherichia coli [2], it took 400 µM to reach half-maximal inhibition (IC50).
For `Cl.F[C@H]1CCNC[C@@H]1Cc1cc(Br)ccc1Cl`, the results for the minimum inhibitory concentration (MIC) with Escherichia coli [1] and against Staphylococcus aureus were 256 µg/mL and > 125 µg/mL, respectively. The IC50 in the assay on Escherichia coli [2] is > 900 µM.

As a reminder, the MIC is the lowest concentration found to suppress growth. A low value points to a more susceptible organism. One may read the IC50 as the concentration that inhibits the measured activity by half. Read a low IC50 as greater potency in that assay.
